# Sampled rows, rich in hits. Any-hit rate of the full collection: about 1.6%.
# p47phox inh: p47phox/p22phox peptide binding inhibitors, primary screen, biochemical, uHTS, NADPH oxidase regulatory subunit | fluorescence polarization, 2 h | inhibition, % at 24.7 µM | 220,000 compounds, 0.53% hits | Neutrophil cytosol factor 1 (Homo sapiens), P14598;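 active = inhibition above about 30%, limit read from the data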;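 note: 0% = p47phox with labelled peptide and 100% = labelled peptide alone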
# HMGR II inh: inhibitors of E. faecalis class II HMGR, primary screen, biochemical, Enterococcus faecalis; HMG-CoA reductase (Enterococcus faecalis, mvaE); purified E. faecalis HMGR, NADPH absorbance 340 nm kinetic; inhibition, % at 10 µM; 190,000 compounds, 0.41% hits;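 active = inhibition above a set limit, the median over all tested compounds plus 3 SD, cut at about 9.5% in these data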;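 note: enzyme runs in reverse so mevalonate oxidation gives rising NADPH absorbance; 0% = complete reaction with DMSO and 100% = background rate lacking mevalonate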
# Diaph inh CS: diaphorase inhibitors and chemical oxidizers, primary screen, counter-screen for diaphorase-coupled primary assays, biochemical, uHTS, resorufin fluorescence; AID 1217, 2008; inhibition, % at 20 µM; 190,000 compounds, 0.69% hits; diaphorase resazurin-to-resorufin fluorescence, NADH, 16 min; bacterial (C. kluyveri) enzyme, not human;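 active = primary screen inhibition at 20 µM above a set limit, cut at about 50% in these data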;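 note: plate controls were DMSO with full reaction for no effect and wells lacking NADH for full effect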
#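 Assay system: diaphorase enzyme from Clostridium kluyveri; Input: enzyme working solution with 0.14 U/mL diaphorase; Timing: 16 min at room temperature; Technique: resorufin fluorescence, excitation 544 nm, emission 590 nm; Benchmarks: positive control minus NADH, DMSO neutral control.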
# ABCG2 block: ABCG2 efflux pump inhibitors, primary screen, multiplex with ABCB1, IgMXP3 cells, flow cytometry. JC-1 efflux. inhibition, % at 6.6 µM. 190,000 compounds, 0.1% hits. AID 1325, 2008;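 active = inhibition above 80%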;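 note: 0% = DMSO and 100% = nicardipine control wells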
# Target sequence (Q9UNQ0 whole entry, looked up): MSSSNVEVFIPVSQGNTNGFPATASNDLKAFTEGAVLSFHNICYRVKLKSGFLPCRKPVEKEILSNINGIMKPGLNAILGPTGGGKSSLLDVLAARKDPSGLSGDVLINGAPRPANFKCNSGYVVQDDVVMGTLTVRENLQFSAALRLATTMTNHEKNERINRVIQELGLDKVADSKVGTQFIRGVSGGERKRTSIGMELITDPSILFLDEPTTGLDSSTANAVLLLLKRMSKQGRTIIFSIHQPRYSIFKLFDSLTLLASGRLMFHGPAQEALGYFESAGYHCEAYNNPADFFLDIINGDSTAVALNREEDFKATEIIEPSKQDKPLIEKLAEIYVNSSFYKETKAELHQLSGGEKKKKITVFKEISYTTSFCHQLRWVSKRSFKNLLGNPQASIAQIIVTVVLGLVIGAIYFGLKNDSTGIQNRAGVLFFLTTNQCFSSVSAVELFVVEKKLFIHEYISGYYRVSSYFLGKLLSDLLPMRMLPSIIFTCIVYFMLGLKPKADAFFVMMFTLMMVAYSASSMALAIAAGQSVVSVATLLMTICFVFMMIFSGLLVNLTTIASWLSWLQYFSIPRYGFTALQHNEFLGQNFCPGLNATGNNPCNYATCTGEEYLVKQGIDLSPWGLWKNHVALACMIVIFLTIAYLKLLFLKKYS
#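 Test system: IgMXP3 cells (ABCG2) mixed with DDAO far-red-labelled CCRF-Adr cells (ABCB1). Reagent: JC-1 transporter substrate. Compound dosing: single test compound dose, 6.6 µM final. Times: 10 min compound exposure, 25 °C. Detection: flow cytometry of retained JC-1 fluorescence. Read-out basis: efflux inhibition in percent versus controls. Controls: nicardipine and DMSO wells.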
# ABCB1 inh: ABCB1 efflux pump inhibitors, primary screen, cell-based, multiplex, flow cytometry, ABCG2 counter-screen. ATP-dependent translocase ABCB1 (Homo sapiens), P08183. CCRF-Adr cells, JC-1 efflux. inhibition, % at 6.6 µM. 190,000 compounds, 0.067% hits; in the data active = inhibition above about 40%;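 note: 0% = vehicle and 100% = reference inhibitor; higher value means more JC-1 retained so stronger ABCB1 efflux block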
# Diaph act CS: compounds boosting diaphorase resazurin reduction – biochemical, uHTS, resorufin fluorescence, counter-screen for diaphorase-coupled primary assays, primary screen | Diaphorase/resazurin coupled assay, 16 min; stronger effect = higher value; 1 = vehicle wells, 0 = NADH-free wells | activation factor at 20 µM | 190,000 compounds, 0.005% hits;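 active = diaphorase activity raised at least twofold by the compound at 20 µM; inactive = activation factor below 2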
#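 Test system: Clostridium kluyveri diaphorase, purified enzyme. Buffer or medium: 50 mM HEPES pH 7.4 buffer plus MgCl2 and Tween 20. Also added: 0.114 mM NADH and 0.1 mM resazurin, final amounts. Dosing: compound 20 µM once, DMSO 1%. Schedule: 16 min enzyme reaction, ambient temperature. Detection: fluorescence of resorufin, 544 nm excitation, 590 nm emission.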
# Active calls of the source: *; / = no result given.
SMILES,p47phox inh,HMGR II inh,Diaph inh CS,ABCG2 block,ABCB1 inh,Diaph act CS
CCCOC(=O)c1ccc(Nc2nc(C)cc(=O)[nH]2)cc1,-16,3,14,3,0,0.9
COc1cc(/C=N/NC(=O)COc2c(C)cc([N+](=O)[O-])cc2C)ccc1OC(=O)c1ccccc1Br,-28,0,17,5,2,0.8
CCOC(=O)c1sc2cc([N+](=O)[O-])cc(SCC(=O)OC)c2c1N,-18,-3,34,40,3,0.7
COC(=O)c1cccc(NC(=O)NC2CCCN2S(=O)(=O)c2ccc(Cl)cc2)c1 (stereo unspecified),-10,3,8,3,0,0.9
Oc1ccc(/C=N/N2CCOCC2)c(O)c1O,0,5,69*,0,0,0.3
CCOC(=O)c1ccccc1NC(=O)COC(=O)c1ccc(C)c(S(=O)(=O)N2CCOCC2)c1,93*,2,21,17,1,0.8
O=C1c2cccnc2C(=O)N1C1CCCCC1,-13,-5,-6,12,1,1.1
Cc1noc(C)c1COC(=O)[C@H](C)NS(=O)(=O)c1ccc(Cl)c(Cl)c1,-28,-3,14,1,1,0.9
CCCn1c(SCC(=O)Nc2nc(C)c(C(=O)OC)s2)nnc1C(C)C,-5,1,9,12,0,0.9
COC(=O)c1sccc1NC(=O)COc1cccc(C)c1,-12,/,/,/,/,/
COC(=O)C1=C(C)NC(C)=C(C(=O)OC)C1c1ccc2ccccc2n1,-18,2,19,/,/,0.8
O=C(Nc1cccc(C(F)(F)F)c1)c1ccc2nc(-c3ccco3)c(-c3ccco3)nc2c1,-10,-6,24,-2,-1,0.8
COC(=O)/C=c1/s/c(=C(/C#N)C(=O)N2CCCCC2)n(-c2ccccc2)c1=O,-11,-1,5,9,1,0.9
O=[N+]([O-])c1cc(S(=O)(=O)N2CCOCC2)ccc1N1CCCC1,-4,-3,3,-7,-2,1
C(=Nc1cccc2c(N=Cc3ccco3)cccc12)c1ccco1,-4,-1,81*,-2,0,0.2
COc1ccc(NC(=S)Nc2ccc3nsnc3c2)cc1,-14,4,59*,-7,-1,0.4
COc1ccc(/C=C/C(=O)NC(=S)NNC(=O)c2cccnc2)cc1OC,-9,-21,82*,1,0,0.2
CCN1C(=O)/C(=C/c2nc3ccccc3c(=O)[nH]2)c2ccccc21,39*,3,11,8,0,0.9
CCN(CC)c1nc2ccccc2[nH]1,-6,2,13,3,1,0.9
Cc1nc2ccccc2nc(=O)c1NNc1ccccc1,74*,-4,16,10,1,0.8
CCOC(=O)N1CCN(C(=O)CSc2nnc(-c3ccc(C(C)(C)C)cc3)o2)CC1,-15,-10,29,5,1,0.7
O=C(c1cc2cc([N+](=O)[O-])ccc2oc1=O)N1CCN(C2CCCCC2)CC1,-6,9.7*,12,0,0,0.9
Cn1ccnc1Sc1cc(NCCCO)c([N+](=O)[O-])c2nonc12,-3,-1,30,0,0,0.7
Cc1ccc(Cl)cc1NC1=C/C(=N\S(=O)(=O)c2cccs2)c2ccccc2C1=O,84*,0,30,5,0,0.7
CCn1nc(C(=O)OC2CCOC2=O)c2ccccc2c1=O (stereo unspecified),-6,-2,14,0,0,0.9
SMILES,p47phox inh,HMGR II inh,Diaph inh CS,ABCG2 block,ABCB1 inh,Diaph act CS
Cc1ccc(SCC(=O)NCC(C)C)cc1,0,-1,14,-1,-1,0.9
COc1ccc(/C=N/NC(=O)c2nn(-c3ccc(Cl)cc3)c(=O)c3c(N)scc23)cc1,-18,-3,50*,0,0,0.5
CC1(Br)C2CCCC1C2S(=O)(=O)c1ccccc1 (stereo unspecified),1,-2,15,1,0,0.8
O=C(NNC(=O)c1ccc(-c2ccccc2)cc1)c1ccccc1,-24,3,12,1,0,0.9
Cc1ccc(NC(=S)N/C(=N/S(=O)(=O)c2ccccc2)c2ccccc2)cc1,164*,-3,7,-1,0,0.9
Cc1cc2c(s1)c1cnn(CC(=O)NCCc3ccccc3)c(=O)c1n2C,30*,-2,7,21,1,0.9
Cc1ccc(SC(C)C(=O)Nc2ccc(S(=O)(=O)N3CCOCC3)cc2)cc1 (stereo unspecified),9,-6,53*,16,1,0.5
CSc1ccc(CN2CCN(Cc3ccccc3)C(CCO)C2)cc1 (stereo unspecified),-16,11*,19,7,5,0.8
Cc1cc(O)c(Oc2cc(C)cc(O)c2O)c(O)c1,-3,-1,71*,1,-1,0.3
CC1(C)Cc2cccc(C(=O)NC3CCN(Cc4ccccc4)CC3)c2O1,-15,/,/,/,/,/
O=C(NC1CCCCC1)C(c1ccc(O)c(O)c1)N(C(=O)Cn1nnc2ccccc21)c1cccc(O)c1 (stereo unspecified),2,-2,56*,0,0,0.4
Cc1ccccc1Nc1nc(N)nc(CSc2n[nH]c(N)n2)n1,-2,/,/,/,/,/
CCOC(=O)C1=C(C)OC(N)=C(C#N)C1c1cc2ccccc2nc1N1CCCCC1 (stereo unspecified),81*,-2,29,4,1,0.7
CCC(C)(C)C(=O)Nc1cc([N+](=O)[O-])ccc1F,-6,12*,4,13,2,1
COc1ccc(-c2ncncc2-c2csc(C)n2)c(O)c1OC,-3,-11,1,2,0,1
COc1cc(CC(NC(C)=O)C(=O)NC2CCN(C(=O)C3CC3)CC2)cc(OC)c1 (stereo unspecified),-4,9.6*,2,1,0,1
COc1ccc(OC)c(/C(C)=N/Nc2ccc(C(=O)O)cc2)c1,/,0,12,4,1,0.9
COCCN=c1scc(-c2ccco2)n1/N=C/c1ccc(O)c(O)c1O,-2,5,80*,-2,-1,0.2

# High-throughput results from PubChem.
